Measurements from ChEMBL document CHEMBL1938358, “A multivalent approach to the discovery of long-acting β(2)-adrenoceptor agonists for the treatment of asthma and COPD” (Bioorg Med Chem Lett, 2012).
Active and inactive are the calls of the source. The calls are words filed in the database; no cut-off is given here.

Legend:
[1] = target: T1, Beta-2 adrenergic receptor (Homo sapiens, UniProt P07550); assay: Agonist activity at recombinant human beta2-adrenoceptor expressed in whole cells assessed as cAMP accumulation by homogeneous radioimmunoassay; format: functional, cell-based
Target sequence in this assay (P07550 whole entry): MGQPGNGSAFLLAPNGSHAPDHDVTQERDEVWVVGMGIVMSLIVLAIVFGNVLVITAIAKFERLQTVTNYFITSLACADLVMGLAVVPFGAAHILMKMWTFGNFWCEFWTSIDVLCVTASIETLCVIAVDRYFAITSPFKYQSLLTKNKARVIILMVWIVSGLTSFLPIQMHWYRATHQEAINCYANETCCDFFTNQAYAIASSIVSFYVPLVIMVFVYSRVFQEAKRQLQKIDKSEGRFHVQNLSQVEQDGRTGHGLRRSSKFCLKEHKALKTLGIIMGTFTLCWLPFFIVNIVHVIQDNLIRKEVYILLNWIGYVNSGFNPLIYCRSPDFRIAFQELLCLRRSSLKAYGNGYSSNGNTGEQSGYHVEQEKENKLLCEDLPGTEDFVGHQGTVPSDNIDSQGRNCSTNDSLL

[2] = target: T1, Beta-2 adrenergic receptor; assay: Displacement of [3H]dihydroalprenolol from beta2-adrenoceptor after 90 mins by liquid scintillation counting
Target sequence in this assay (P07550 whole entry): as above

Cavia porcellus [3] = assay: Bronchoprotective activity in Ach-stimulated guinea pig assessed as reduction in pulmonary resistance at 30 ug/mL administered via nebulization measured at 48 hrs post-dosing by head-out plethysmography; format: functional, organism-based
Summary of the method: (§1)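 Guinea pigs dosed by nebulization, with water as control. Pulmonary resistance was measured in anesthetized, spontaneously breathing animals by head-out plethysmography. Bronchoconstriction was induced with increasing intravenous acetylcholine doses. The read-out was PD2, the ACh dose needed to double baseline resistance.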

Cavia porcellus [4] = assay: Bronchoprotective activity in Ach-stimulated guinea pig assessed as reduction in pulmonary resistance at 300 ug/mL administered via nebulization measured after 24 hrs by head-out plethysmography; format: functional, organism-based
[5] = target: Beta-1 adrenergic receptor (Homo sapiens, UniProt P08588); assay: Agonist activity at recombinant human beta1-adrenoceptor expressed in whole cells assessed as cAMP accumulation by homogeneous radioimmunoassay; format: functional, cell-based
Chain of Beta-1 adrenergic receptor (P08588 whole entry): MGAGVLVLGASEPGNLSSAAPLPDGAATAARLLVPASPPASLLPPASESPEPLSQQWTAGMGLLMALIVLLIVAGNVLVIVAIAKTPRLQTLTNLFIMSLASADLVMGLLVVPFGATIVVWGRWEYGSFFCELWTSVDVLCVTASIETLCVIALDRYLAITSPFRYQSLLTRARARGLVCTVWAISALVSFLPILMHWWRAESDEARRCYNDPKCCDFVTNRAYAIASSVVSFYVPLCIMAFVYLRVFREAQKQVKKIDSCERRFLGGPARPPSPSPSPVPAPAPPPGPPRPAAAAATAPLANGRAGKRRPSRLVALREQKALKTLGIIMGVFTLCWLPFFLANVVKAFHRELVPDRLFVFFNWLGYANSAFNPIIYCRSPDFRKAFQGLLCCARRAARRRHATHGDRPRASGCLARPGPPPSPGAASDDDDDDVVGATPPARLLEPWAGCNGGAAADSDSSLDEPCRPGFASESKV

[6] = target: T1, Beta-2 adrenergic receptor; assay: Ratio of pEC50 for recombinant human beta2-adrenoceptor expressed in whole cells to pEC50 for beta2-adrenoceptor endogenously expressed in human BEAS-2B cells; format: cell-based
Summary of the method: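 cAMP accumulation was measured by homogeneous radioimmunoassay (Flashplate) in two systems: whole cells overexpressing cloned human β2-adrenoceptor, and BEAS-2B human bronchial epithelial cells with endogenous β2-adrenoceptor. Potency was taken from each, and intrinsic activity from BEAS-2B.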
Target sequence in this assay (P07550 whole entry, looked up): as the sequence (P07550 whole entry) above

[7] = target: T1, Beta-2 adrenergic receptor; assay: Agonist activity at beta2-adrenoceptor endogenously expressed in human BEAS-2B cells assessed as cAMP accumulation by homogeneous radioimmunoassay; format: functional, cell-based
Target sequence in this assay (P07550 whole entry): as above

Cavia porcellus [8] = assay: Bronchoprotective activity in Ach-stimulated guinea pig assessed as reduction in pulmonary resistance at 30 ug/mL administered via nebulization measured after 1.5 hrs by head-out plethysmography; format: functional, organism-based; summary of the method: as §1
Homo sapiens = species: Homo sapiens; assay: Selectivity ratio of pEC50 for recombinant human beta2-adrenoceptor to pEC50 for human beta1-adrenoceptor
Summary of the method: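 Agonist stimulation of cAMP accumulation was measured by homogeneous radioimmunoassay (Flashplate) in whole cells overexpressing cloned human β2- or β1-adrenoceptor. Selectivity was calculated as the ratio of agonist EC50 potencies at the two subtypes.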

Row | Compound | EC50 [1] [nM] | IC50 [2] [nM] | further results
1 | OCc1cc(C(O)CNCCc2ccc(NCC(O)c3ccc(-c4ccccc4)cc3)cc2)ccc1O (configuration not stated) | 39.8 |  | 
2 | OCc1cc(C(O)CNCCc2ccc(CCNCC(O)c3ccc(O)c(CO)c3)cc2)ccc1O (configuration not stated) |  | 100000 | 
3 | OCc1cc(C(O)CNCCc2ccc(NCC(O)c3ccc(O)cc3)cc2)ccc1O (configuration not stated) | 7.94 |  | 
4 | OCc1cc(C(O)CNCC2CCCC(CNCC(O)c3ccc(O)c(CO)c3)C2)ccc1O (configuration not stated) |  | 10000 | 
5 | CC(C)CCc1ccc(C(O)CNc2ccc(CCNCC(O)c3ccc(O)c(CO)c3)cc2)cc1 (configuration not stated) | 63.1 |  | 
6 | OCc1cc(C(O)CNCCCCCCOCCCCc2ccccc2)ccc1O (configuration not stated) |  |  | Activity (Cavia porcellus [3]): inactive; Activity (Cavia porcellus [4]): Active
7 | OCc1cc(C(O)CNCCc2ccc(NCC(O)c3ccc(Cl)cc3)cc2)ccc1O (configuration not stated) | 1.58 |  | 
8 | OC(CNCCc1ccc(NCC(O)c2ccccc2)cc1)c1ccccc1 (configuration not stated) |  | 251 | 
9 | OCc1cc([C@@H](O)CNCCc2ccc(NC[C@@H](O)c3ccccc3)cc2)ccc1O (mixture of isomers) | 0.316 |  | EC50 [5]: 251 nM; Ratio [6]: 10; EC50 [7]: 3.98 nM
10 | CN(CC(O)c1ccccc1)c1ccc(CCNCC(O)c2ccc(O)c(CO)c2)cc1 (configuration not stated) | 2 |  | 
11 | OCc1cc(C(O)CNCCc2ccc(NCC(O)c3ccc(F)cc3)cc2)ccc1O (configuration not stated) | 2 |  | 
12 | OCc1cc(C(O)CNCc2cccc(CNCC(O)c3ccc(O)c(CO)c3)c2)ccc1O (configuration not stated) |  | 20000 | 
13 | CC(C)(CNCC(O)c1ccc(O)c(CO)c1)CNCC(O)c1ccc(O)c(CO)c1 (configuration not stated) |  | 251000 | 
14 | OCc1cc(C(O)CNCCCCNCC(O)c2ccc(O)c(CO)c2)ccc1O (configuration not stated) |  | 10000 | 
15 | OCc1cc(C(O)CNCc2ccc(CNCC(O)c3ccc(O)c(CO)c3)cc2)ccc1O (configuration not stated) |  | 50100 | 
16 | OCc1cc(C(O)CNCc2ccc(NCC(O)c3ccc(O)c(CO)c3)cc2)ccc1O (configuration not stated) |  | 2000 | 
17 | OCc1cc(C(O)CNC2Cc3ccc(NCC(O)c4ccccc4)cc3C2)ccc1O (configuration not stated) | 5.01 |  | 

Row | Compound | EC50 [1] [nM] | IC50 [2] [nM] | further results
18 | OCc1cc([C@@H](O)CNCCc2ccc(NC[C@H](O)c3ccccc3)cc2)ccc1O | 0.1 |  | EC50 [5]: 251 nM; Activity (Cavia porcellus [3]): inactive; Ratio [6]: 10; Activity (Cavia porcellus [8]): Active; EC50 [7]: 1.26 nM; Ratio (Homo sapiens): > 300
19 | OCc1cc(C(O)CN[C@H]2CC[C@H](NCC(O)c3ccc(O)c(CO)c3)CC2)ccc1O (some centres not stated) |  | 5010 | 
20 | Cc1ccc(C(O)CNc2ccc(CCNCC(O)c3ccc(O)c(CO)c3)cc2)cc1 (configuration not stated) | 2.51 |  | 
21 | OCc1cc(C(O)CNCCc2ccc(NCC(O)c3ccccc3)cc2)ccc1O (configuration not stated) | 0.316 | 39.8 | 
22 | Nc1c(Cl)cc([C@@H](O)CNCCc2ccc(NC[C@H](O)c3ccccc3)cc2)cc1Cl | 0.398 |  | 
23 | COc1ccc(C(O)CNc2ccc(CCNCC(O)c3ccc(O)c(CO)c3)cc2)c(OC)c1 (configuration not stated) | 39.8 |  | 
24 | OCc1cc(C(O)CNCCc2ccc(OCC(O)c3ccccc3)cc2)ccc1O (configuration not stated) | 0.398 |  | 
25 | OCc1cc(C(O)CNC2CCC(CC3CCC(NCC(O)c4ccc(O)c(CO)c4)CC3)CC2)ccc1O (configuration not stated) |  | 20000 | 
26 | CC(C)(Cc1ccc(NCC(O)c2ccccc2)cc1)NCC(O)c1ccc(O)c(CO)c1 (configuration not stated) | 0.316 |  | 
27 | OCc1cc(C(O)CNCCCCCCNCC(O)c2ccc(O)c(CO)c2)ccc1O (configuration not stated) |  | 7940 | 
28 | O=c1ccc2c([C@@H](O)CNCCc3ccc(NC[C@H](O)c4ccccc4)cc3)ccc(O)c2[nH]1 | 0.126 |  | Ratio [6]: 10; EC50 [7]: 1.26 nM
29 | O=CNc1cc([C@@H](O)CNCCc2ccc(NC[C@H](O)c3ccccc3)cc2)ccc1O [MILVETEROL] | 0.0631 |  | EC50 [5]: 25.1 nM; Activity (Cavia porcellus [3]): Active; Ratio [6]: 10; Activity (Cavia porcellus [8]): Active; EC50 [7]: 0.501 nM; Ratio (Homo sapiens): > 300
30 | OCc1cc(C(O)CNCCc2ccc(NCC(O)c3ccc4ccccc4c3)cc2)ccc1O (configuration not stated) | 50.1 |  | 
31 | CC(C)(C)c1ccc(C(O)CNc2ccc(CCNCC(O)c3ccc(O)c(CO)c3)cc2)cc1 (configuration not stated) | 50.1 |  | 
32 | COc1ccc(OC)c(C(O)CNc2ccc(CCNCC(O)c3ccc(O)c(CO)c3)cc2)c1 (configuration not stated) | 6.31 |  | 
33 | OCc1cc(C(O)CNCCc2ccc(NCC(O)c3ccc(O)c(CO)c3)cc2)ccc1O (configuration not stated) |  | 251 | 
